Test results from ChEMBL document CHEMBL4622886, “Leucinostatins from Ophiocordyceps spp. and Purpureocillium spp. Demonstrate Selective Antiproliferative Effects in Cells Representing the Luminal Androgen Receptor Subtype of Triple Negative Breast Cancer” (2020).
Active and inactive are the calls of the source. No cut-off for these calls is given here. Numbered stars: 1 amine (or outer) side, 2 acyl side, 3 side chain; on linkers, the order of the positions; unused ones are H or OH. Square brackets hold non-standard residues; d marks the D form. Peptide text beside a SMILES is read from it. * marks the point of attachment. X1 = CCC(=O)C[C@@H](O)C[C@@H](C)C[C@H](N[*:1])C(=O)[*:2]; X2 = CCC(=O)/C=C/C[C@@H](C)C[C@H](N[*:1])C(=O)[*:2]; Hexenoyl(2E,4S-Me) = CC[C@H](C)/C=C/C(=O)*; Leu(3R-OH) = CC(C)[C@@H](O)[C@H](N)C(=O)O; NH((S)CH(Me)CH2NMe2) = C[C@@H](CN(C)C)N*; Pro(4S-Me) = C[C@@H]1CN[C@H](C(=O)O)C1; NH((S)CH(CH3)CH2NHMe) = CNC[C@H](C)N*; Aib = CC(C)(N)C(=O)O; βAla = NCCC(=O)O

How the values were obtained:
[1] = biological target: T1, mTORC1 (Homo sapiens) (UniProt P42345+Q8N122+Q9BVC4); assay: Inhibition of mTORC1 signalling in human MDA-MB-231 cells assessed as induction of AKT phosphorylation at S473 residue at 100 nM measured within 18 hrs by immunoblot analysis relative to control; format: cell-based
Procedure, shortened: (§1)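 Cells were exposed to 100 nM compound or DMSO for 2, 6 or 18 h, then scraped and lysed with PMSF, Na3VO4 and protease inhibitors. Lysate (10 μg protein) ran on 10% Bis-Tris SDS-PAGE and went to PVDF. Blots were probed 1:1000 for phospho and total AKT (S473), S6K (T389), RPS6 (S235/236) and 4E-BP1 (T37/46), plus GAPDH. IRDye secondaries; infrared imaging; two independent experiments.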

[2] = biological target: T1, mTORC1 (Homo sapiens); assay: Inhibition of mTORC1 signalling in human MDA-MB-231 cells assessed as reduction in ribosomal protein S6 kinase phosphorylation at T389 residue at 100 nM measured after 2 to 18 hrs by immunoblot analysis relative to control; format: cell-based; procedure, shortened: as §1
[3] = system: MDA-MB-453; assay: Antiproliferative activity against human MDA-MB-453 cells at 1 to 100 nM incubated for 48 hrs by sulforhodamine B assay; format: functional, cell-based
Procedure, shortened: (§2)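 IMEM with 5% FBS and 0.3% gentamicin; cells used within 4 months of thaw. After seeding at set densities and adhering, cells got compound or DMSO vehicle for 48 h, then were fixed and SRB-stained, with A560 read. GI50 (50% proliferation inhibition vs vehicle) came from non-linear regression of concentration-response curves; three independent experiments, each in triplicate.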

[4] = system: SUM185PE; assay: Antiproliferative activity against human SUM185PE cells at 1 to 100 nM incubated for 48 hrs by sulforhodamine B assay; format: functional, cell-based; procedure, shortened: as §2
[5] = system: HCC1937; assay: Antiproliferative activity against human HCC1937 cells up to 100 nM incubated for 48 hrs by sulforhodamine B assay; format: functional, cell-based
Procedure, shortened: (§3)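 Cells (RPMI-1640 with 5% FBS, 0.5% gentamicin; used within 4 months of thaw) were seeded at set densities, allowed to adhere, then treated 48 h with compound or DMSO vehicle. Cells were fixed and SRB-stained, with absorbance read at 560 nm. GI50 vs vehicle was taken by non-linear regression; three independent experiments, each in triplicate.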

[6] = system: HCC1806; assay: Antiproliferative activity against human HCC1806 cells up to 100 nM incubated for 48 hrs by sulforhodamine B assay; format: functional, cell-based; procedure, shortened: as §3
[7] = system: BT-549; assay: Antiproliferative activity against human BT549 cells up to 100 nM incubated for 48 hrs by sulforhodamine B assay; format: functional, cell-based; procedure, shortened: as §3
[8] = system: MDA-MB-231; assay: Antiproliferative activity against human MDA-MB-231 cells up to 100 nM incubated for 48 hrs by sulforhodamine B assay; format: functional, cell-based; procedure, shortened: as §2
[9] = system: HCC1937; assay: Antiproliferative activity against human HCC1937 cells at >1 uM incubated for 48 hrs by sulforhodamine B assay; format: functional, cell-based; procedure, shortened: as §3
[10] = system: MDA-MB-453; assay: Antiproliferative activity against human MDA-MB-453 cells at > 1 uM incubated for 48 hrs by sulforhodamine B assay; format: functional, cell-based; procedure, shortened: as §2
[11] = system: HCC1806; assay: Antiproliferative activity against human HCC1806 cells at >1 uM incubated for 48 hrs by sulforhodamine B assay; format: functional, cell-based; procedure, shortened: as §3
[12] = system: MDA-MB-231; assay: Antiproliferative activity against human MDA-MB-231 cells at > 1 uM incubated for 48 hrs by sulforhodamine B assay; format: functional, cell-based; procedure, shortened: as §2
[13] = system: BT-549; assay: Antiproliferative activity against human BT549 cells at >1 uM incubated for 48 hrs by sulforhodamine B assay; format: functional, cell-based; procedure, shortened: as §3
[14] = biological target: T1, mTORC1 (Homo sapiens); assay: Inhibition of mTORC1 signalling in human MDA-MB-453 cells assessed as reduction in ribosomal protein S6 kinase phosphorylation at T389 residue at 100 nM measured within 2 hrs by immunoblot analysis relative to control; format: cell-based; procedure, shortened: as §1
[15] = biological target: T1, mTORC1 (Homo sapiens); assay: Inhibition of mTORC1 signalling in human MDA-MB-453 cells assessed as reduction in RPS6 phosphorylation at S235/236 residue at 100 nM measured at 2 hrs by immunoblot analysis; format: cell-based; procedure, shortened: as §1
[16] = biological target: T1, mTORC1 (Homo sapiens); assay: Inhibition of mTORC1 signalling in human MDA-MB-453 cells assessed as reduction in RPS6 phosphorylation at S235/236 residue at 100 nM measured at 6 hrs by immunoblot analysis relative to control; format: cell-based; procedure, shortened: as §1
[17] = biological target: T1, mTORC1 (Homo sapiens); assay: Inhibition of mTORC1 signalling in human MDA-MB-453 cells assessed as induction of AKT phosphorylation at S473 residue at 100 nM measured within 18 hrs by immunoblot analysis relative to control; format: cell-based; procedure, shortened: as §1
[18] = biological target: T1, mTORC1 (Homo sapiens); assay: Inhibition of mTORC1 signalling in human MDA-MB-231 cells assessed as reduction in RPS6 phosphorylation at S235/236 residue at 100 nM measured after 2 to 18 hrs by immunoblot analysis relative to control; format: cell-based; procedure, shortened: as §1
[19] = biological target: T1, mTORC1 (Homo sapiens); assay: Inhibition of mTORC1 signalling in human MDA-MB-453 cells assessed as reduction in 4E-BP1 phosphorylation at T37/46 residue at 100 nM measured after 2 hrs by immunoblot analysis; format: cell-based; procedure, shortened: as §1
[20] = biological target: T1, mTORC1 (Homo sapiens); assay: Inhibition of mTORC1 signalling in human MDA-MB-231 cells assessed as reduction in 4E-BP1 phosphorylation at T37/46 residue at 100 nM measured after 2 hrs by immunoblot analysis; format: cell-based; procedure, shortened: as §1
[21] = system: MDA-MB-453; assay: Antiproliferative activity against human MDA-MB-453 cells at 0.01 to 100 nM incubated for 48 hrs by sulforhodamine B assay; format: functional, cell-based; procedure, shortened: as §2
[22] = system: SUM185PE; assay: Antiproliferative activity against human SUM185PE cells at 0.01 to 100 nM incubated for 48 hrs by sulforhodamine B assay; format: functional, cell-based; procedure, shortened: as §2
[23] = system: MDA-MB-453; assay: Antiproliferative activity against human MDA-MB-453 cells incubated for 48 hrs by sulforhodamine B assay; format: functional; details: MDA-MB-453, 48 h; procedure, shortened: as §2
[24] = system: SUM185PE; assay: Antiproliferative activity against human SUM185PE cells incubated for 48 hrs by sulforhodamine B assay; format: functional; procedure, shortened: as §2
[25] = system: MDA-MB-231; assay: Antiproliferative activity against human MDA-MB-231 cells incubated for 48 hrs by sulforhodamine B assay; format: functional; details: MDA-MB-231, 48 h; procedure, shortened: as §2
[26] = biological target: T1, mTORC1 (Homo sapiens); details: MDA-MB-231, 10 nM
[27] = biological target: T1, mTORC1 (Homo sapiens); details: MDA-MB-453, 10 nM

T1 sequence (Q8N122 whole entry, looked up, other chains not shown): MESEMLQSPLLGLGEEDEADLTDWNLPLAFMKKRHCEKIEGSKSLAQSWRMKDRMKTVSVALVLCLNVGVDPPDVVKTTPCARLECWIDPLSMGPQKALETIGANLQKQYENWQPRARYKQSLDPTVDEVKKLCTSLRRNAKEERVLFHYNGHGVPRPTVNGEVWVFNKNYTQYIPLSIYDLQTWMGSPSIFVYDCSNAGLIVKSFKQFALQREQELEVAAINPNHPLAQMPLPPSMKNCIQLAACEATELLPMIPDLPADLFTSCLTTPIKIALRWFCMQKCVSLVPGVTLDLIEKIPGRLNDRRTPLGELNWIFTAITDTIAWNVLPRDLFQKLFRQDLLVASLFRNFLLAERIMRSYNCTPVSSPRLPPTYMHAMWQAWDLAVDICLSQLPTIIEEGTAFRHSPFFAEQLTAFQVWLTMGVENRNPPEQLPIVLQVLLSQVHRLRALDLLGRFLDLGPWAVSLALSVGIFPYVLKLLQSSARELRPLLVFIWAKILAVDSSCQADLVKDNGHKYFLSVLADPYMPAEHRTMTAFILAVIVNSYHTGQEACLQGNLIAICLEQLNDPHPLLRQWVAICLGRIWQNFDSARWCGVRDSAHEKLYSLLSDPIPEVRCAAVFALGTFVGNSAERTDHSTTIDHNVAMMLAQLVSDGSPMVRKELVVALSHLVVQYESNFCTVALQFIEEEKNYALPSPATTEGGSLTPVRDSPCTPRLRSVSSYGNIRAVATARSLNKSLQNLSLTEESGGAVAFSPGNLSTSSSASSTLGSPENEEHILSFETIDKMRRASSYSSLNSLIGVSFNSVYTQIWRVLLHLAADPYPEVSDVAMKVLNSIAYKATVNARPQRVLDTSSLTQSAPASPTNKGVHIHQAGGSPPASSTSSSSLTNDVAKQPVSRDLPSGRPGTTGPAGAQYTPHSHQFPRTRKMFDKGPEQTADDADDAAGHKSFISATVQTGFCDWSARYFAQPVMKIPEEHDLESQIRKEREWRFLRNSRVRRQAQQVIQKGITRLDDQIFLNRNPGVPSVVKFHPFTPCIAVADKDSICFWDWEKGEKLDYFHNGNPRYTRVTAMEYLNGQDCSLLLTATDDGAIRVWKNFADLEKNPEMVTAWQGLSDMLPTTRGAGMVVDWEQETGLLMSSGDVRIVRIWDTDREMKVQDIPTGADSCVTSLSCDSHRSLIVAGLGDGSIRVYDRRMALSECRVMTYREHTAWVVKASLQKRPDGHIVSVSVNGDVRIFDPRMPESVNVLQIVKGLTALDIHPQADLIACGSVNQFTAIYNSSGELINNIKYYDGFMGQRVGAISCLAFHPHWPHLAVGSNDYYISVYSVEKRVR
T1 sequence (Q9BVC4 whole entry, looked up, other chains not shown): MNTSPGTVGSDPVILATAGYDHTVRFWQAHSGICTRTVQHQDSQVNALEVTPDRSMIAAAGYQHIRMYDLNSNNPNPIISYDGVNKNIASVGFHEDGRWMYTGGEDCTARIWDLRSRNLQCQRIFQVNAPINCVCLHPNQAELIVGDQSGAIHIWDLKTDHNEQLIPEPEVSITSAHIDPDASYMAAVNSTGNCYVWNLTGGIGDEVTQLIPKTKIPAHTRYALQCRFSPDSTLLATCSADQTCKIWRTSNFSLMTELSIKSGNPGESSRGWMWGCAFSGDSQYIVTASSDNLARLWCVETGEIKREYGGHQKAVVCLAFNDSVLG

Structure (SMILES) | Activity [3] | Activity [4] | Activity [5] | Activity [6] | Activity [7] | Activity [8] | Activity [9] | Activity [10] | Activity [11] | Activity [12] | Activity [13] | GI50 [23] [nM] | GI50 [24] [nM] | GI50 [25] [nM] | other results
CCC(=O)C[C@@H](O)C[C@@H](C)C[C@H](NC(=O)[C@@H]1C[C@H](C)CN1C(=O)/C=C/[C@@H](C)CC)C(=O)N[C@H](C(=O)NC(C)(C)C(=O)N[C@@H](CC(C)C)C(=O)N[C@@H](CC(C)C)C(=O)NC(C)(C)C(=O)NC(C)(C)C(=O)NCCC(=O)N[C@@H](C)CNC)[C@H](O)C(C)C ({Hexenoyl(2E,4S-Me)}-[Pro(4S-Me)][X1][Leu(3R-OH)][Aib]LL[Aib][Aib][βAla]-{NH((S)CH(CH3)CH2NHMe)}) | Active | Active | inactive | inactive | inactive | inactive | Active | Active | Active | Active | Active | – | – | – | inhibition [1]: inactive; inhibition [2]: inactive; inhibition [14]: 100%; inhibition [15]: Active; inhibition [16]: 100%; inhibition [17]: Active; inhibition [18]: inactive; inhibition [19]: Active; inhibition [20]: inactive; inhibition [21]: Active; inhibition [22]: Active
CCC(=O)/C=C/C[C@@H](C)C[C@H](NC(=O)[C@@H]1C[C@H](C)CN1C(=O)/C=C/[C@@H](C)CC)C(=O)N[C@H](C(=O)NC(C)(C)C(=O)N[C@@H](CC(C)C)C(=O)N[C@@H](CC(C)C)C(=O)NC(C)(C)C(=O)NC(C)(C)C(=O)NCCC(=O)N[C@@H](C)CN(C)C)[C@H](O)C(C)C ({Hexenoyl(2E,4S-Me)}-[Pro(4S-Me)][X2][Leu(3R-OH)][Aib]LL[Aib][Aib][βAla]-{NH((S)CH(Me)CH2NMe2)}) | Active | Active | inactive | inactive | inactive | inactive | Active | Active | Active | Active | Active | 7.9 | 4.4 | > 100 | –
CO[C@H]1C[C@@H]2CC[C@@H](C)[C@@](O)(O2)C(=O)C(=O)N2CCCC[C@H]2C(=O)O[C@H]([C@H](C)C[C@@H]2CC[C@@H](O)[C@H](OC)C2)CC(=O)[C@H](C)/C=C(\C)[C@@H](O)[C@@H](OC)C(=O)[C@H](C)C[C@H](C)/C=C/C=C/C=C/1C [SIROLIMUS] | – | – | – | – | – | – | – | – | – | – | – | 0.05 | 0.04 | > 100 | inhibition [26]: Active; inhibition [27]: Active
